One test deals with Escherichia coli. In words: Antibacterial activity against Escherichia coli DSM 1116 incubated for 24 hrs by disk diffusion method. It counts as functional. The method in brief: (§1)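 Standard control strains from the DSMZ collection (Braunschweig): E. coli and B. subtilis as common environmental strains, and S. aureus and P. aeruginosa as human pathogenic clinical strains. Run by the authors' previously described procedure.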

Another test relates to Staphylococcus aureus. In words: Antibacterial activity against Staphylococcus aureus DSM 799 incubated for 24 hrs by disk diffusion method. Format: functional. The method in brief:
as §1
A general note: In agar diffusion tests the substance spreads into inoculated agar from a disc or well.

Another test deals with Pseudomonas aeruginosa. Put plainly: Antibacterial activity against Pseudomonas aeruginosa DSM 22644 incubated for 24 hrs by disk diffusion method. Format: functional. The essentials:
as §1

The next test relates to Bacillus subtilis. In words: Antibacterial activity against Bacillus subtilis DSM 1088 incubated for 24 hrs by disk diffusion method. Format: functional. The method in brief: as §1
Test [1] relates to THP-1. Put plainly: Cytotoxicity against human THP1 cells assessed as reduction in cell survival by measuring inhibition of intracellular ATP level at 0.01 to 100 uM after 48 hrs by ATPlite assay. Format: functional, cell-based. The essentials:
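THP-1 human acute monocytic leukemia cells, in vitro. ATPlite luminescence measures depletion of cytoplasmic ATP.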
(ATP-based viability assays read luminescence as a measure of living cells.)

In test [2] the test system is THP-1. Put plainly: Cytotoxicity against human THP1 cells assessed as reduction in cell survival by measuring inhibition of mitochondrial metabolic activity at 0.01 to 100 uM after 48 hrs by resazurin assay. It counts as functional, cell-based. The method in brief: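 Human acute monocytic leukemia THP-1 cells, in vitro. Resazurin-based read-out measures inhibition of mitochondrial metabolic activity.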
Background: Alamar Blue is a resazurin reagent that responds to reducing activity.

In another test the test system is Bacillus spizizenii. Put plainly: Antibacterial activity against Bacillus subtilis ATCC 6633 by disk diffusion method. It counts as functional.
The subject of a further test is Brevibacillus brevis. Put plainly: Antibacterial activity against Bacillus brevis by disk diffusion method. It counts as functional.

Converted amounts (≈) assume the structure as drawn. The source made the active and inactive calls. The calls are words filed in the database; no cut-off is given here.

With `CN[C@@H]1[C@H](O[C@H]2[C@H](O[C@H]3[C@H](O)[C@@H](O)[C@H](N=C(N)N)[C@@H](O)[C@@H]3N=C(N)N)O[C@@H](C)[C@]2(O)C=O)O[C@@H](CO)[C@H](O)[C@H]1O` [STREPTOMYCIN], the MIC (as a rule, the lowest concentration found to suppress growth) was determined as 1 µg/mL (≈ 1.72 µM) in the test on Escherichia coli (DSM 1116, 24 h); 5 µg/mL (≈ 8.6 µM) against Staphylococcus aureus (DSM 799, 24 h); 10 µg/mL (≈ 17.2 µM) with Pseudomonas aeruginosa (DSM 22644, 24 h); 5 µg/mL (≈ 8.6 µM) with Bacillus subtilis (DSM 1088, 24 h).
In the case of GENTAMICIN, the MIC with Escherichia coli, with Staphylococcus aureus, in the test with Pseudomonas aeruginosa and with Bacillus subtilis was 1 µg/mL each time.
Regarding `CC[C@H](C)C(=O)[C@H]1C(=O)O[C@@]2(C)C(=O)C=C3C=C(C)OC=C3[C@H]12` [CHERMESINONE B], the MIC against Escherichia coli (DSM 1116, 24 h) is more than 10 µg/mL; against Staphylococcus aureus (DSM 799, 24 h), more than 10 µg/mL; with Pseudomonas aeruginosa (DSM 22644, 24 h) it was more than 10 µg/mL; in the test on Bacillus subtilis (DSM 1088, 24 h), more than 10 µg/mL. In addition, the outcome with THP-1 [1] and with THP-1 [2] was inactive.
Take `CCCCCCCCCCCCCCCCCC[C@H](C)C(=O)C1=C2C3=COC(C)=CC3=CC(=O)[C@]2(C)OC1=O`: the MIC in the test on Bacillus spizizenii and in the test on Brevibacillus brevis was 5 µg/mL (≈ 9.28 µM) throughout.
As to `CC[C@H](C)C(=O)[C@@H]1C(=O)O[C@@]2(C)C(=O)C=C3C=C(C)OC=C3[C@@H]12`, the MIC is more than 10 µg/mL against Escherichia coli (DSM 1116, 24 h); 5 µg/mL (≈ 15.8 µM) in the test with Staphylococcus aureus (DSM 799, 24 h); more than 10 µg/mL in the test with Pseudomonas aeruginosa (DSM 22644, 24 h); more than 10 µg/mL against Bacillus subtilis (DSM 1088, 24 h). The result with THP-1 [1] and with THP-1 [2] was inactive.
For the molecule `CC[C@H](C)C1=C2C(=O)O[C@@]3(C)C(=O)C=C4C=C(C)O[C@@H](O1)[C@@]4(O)[C@@]23O`, the MIC with Escherichia coli (DSM 1116, 24 h) is 1 µg/mL (≈ 2.87 µM); against Staphylococcus aureus (DSM 799, 24 h), more than 10 µg/mL; with Pseudomonas aeruginosa (DSM 22644, 24 h), more than 10 µg/mL; with Bacillus subtilis (DSM 1088, 24 h) it was 0.1 µg/mL (≈ 0.287 µM). Besides, the result in the test on THP-1 [1] and in the test on THP-1 [2] was inactive.
For the molecule `CC[C@H](C)C(=O)[C@H]1C(=O)O[C@@]2(C)C(=O)C=C3C=C(C)OC[C@H]3[C@H]12`, the MIC against Escherichia coli (DSM 1116, 24 h) is 5 µg/mL (≈ 15.7 µM); with Staphylococcus aureus (DSM 799, 24 h), more than 10 µg/mL; in the test with Pseudomonas aeruginosa (DSM 22644, 24 h), more than 10 µg/mL; against Bacillus subtilis (DSM 1088, 24 h), more than 10 µg/mL. Moreover, the outcome in the test on THP-1 [1] and with THP-1 [2] was inactive.

These data come from ChEMBL document CHEMBL4425087, “Antibacterial Azaphilones from an Endophytic Fungus, Colletotrichum sp. BS4” (2016).
